This experiment addresses metallo-beta-lactamase IMP-1 (Pseudomonas aeruginosa). In words: inhibition constants against purified IMP-1 – biochemical, absorbance, Ki and Km, nonselective VIM-2 MBL inhibitor project, late-stage follow-up (AID 624084). Particulars: recombinant IMP-1, nitrocefin hydrolysis absorbance 495 nm, kinetic. In short, it runs like this:
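Assay system: IMP-1 enzyme | Amount: IMP-1 enzyme at 0.1 nM final | Incubation: 6 min continuous absorbance reading at room temperature | Technique: Kinetic absorbance, 495 nm | Read-out: Ki from mixed-inhibition model fit | Repeats: Two replicate measurements | Doses: Multiple inhibitor concentrations crossed with varied substrate levels | Medium: pH 7.1 HEPES, ZnSO4, Brij 35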

The Ki is a dissociation constant, usually derived from enzyme kinetics or from competition with a known ligand.

As for `CN1CCN(NC(=O)CN2C(=O)/C(=C/c3c(Cl)ccc(Cl)c3Cl)SC2=S)CC1`, the Ki is 930 nM.

Values taken from PubChem BioAssay AID624084 (The Scripps Research Institute Molecular Screening Center, 2012).
